SIAE inh = inhibitors of human sialic acid acetylesterase SIAE | Q9HAT2 | SIAE FP-Rh probe binding, fluorescence polarization | inhibition, % at 9.66 µM | actives 0.69% (n = 370,000) | AID 1053197;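 active = inhibition above a cutoff: mean of compounds within the control limits plus 3 SD of those, cut at about 17% in these data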
Target sequence (Q9HAT2 whole entry, looked up): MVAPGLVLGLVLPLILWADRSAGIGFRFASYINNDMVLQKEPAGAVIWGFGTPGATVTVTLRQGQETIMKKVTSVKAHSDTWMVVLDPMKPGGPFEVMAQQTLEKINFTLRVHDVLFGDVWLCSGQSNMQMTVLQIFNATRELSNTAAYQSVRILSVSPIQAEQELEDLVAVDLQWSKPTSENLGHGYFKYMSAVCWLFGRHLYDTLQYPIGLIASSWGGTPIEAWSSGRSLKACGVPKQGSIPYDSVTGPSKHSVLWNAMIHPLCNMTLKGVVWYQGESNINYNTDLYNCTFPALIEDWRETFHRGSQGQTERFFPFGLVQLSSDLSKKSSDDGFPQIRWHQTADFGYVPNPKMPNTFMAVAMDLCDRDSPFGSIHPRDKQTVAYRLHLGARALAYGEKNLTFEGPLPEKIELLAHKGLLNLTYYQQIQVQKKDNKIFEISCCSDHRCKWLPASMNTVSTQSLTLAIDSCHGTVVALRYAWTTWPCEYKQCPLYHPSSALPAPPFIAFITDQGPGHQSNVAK
ABHD4 inh = inhibits mouse alpha/beta hydrolase domain 4; inhibition, % at 8.92 µM; purified mABHD4, FP-Rh probe fluorescence polarization; Q8VD66; actives 0.54% (n = 370,000); AID 720543;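 active = inhibition exceeding the mean over every tested compound plus 3 SD, cut at about 30% in these data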
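Assay system: mABHD4 protein; medium: HEPES pH 7.0, NaCl, Pluronic buffer; dosing: 8.92 µM, single dose; schedule: 45 min + 60 min at 25 °C; signal: FP readout, ex 525 nm / em 598 nm; read-out: normalized percent inhibition of probe labeling; repeats: single replicate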
HTRA1 inh = HTRA1 (human) protease inhibition; Q92743; recombinant HTRA1, FP-rhodamine activity-based probe, fluorescence polarization; inhibition, % at 5.96 µM; actives 0.5% (n = 340,000); in the data active = inhibition above about 36%
PRMT1 inh = inhibitors of human PRMT1; recombinant PRMT1, activity-based probe fluorescence polarization; inhibition, % at 2.79 µM; AID 652257; actives 1.3% (n = 370,000); Q99873;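 active = inhibition above about 21% made by adding two undisclosed values, limit read from the data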
TCR-CD3 inh = inhibitors of human TCR-CD3 interaction; TAMRA-labeled TCR probe fluorescence, biochemical; inhibition, % at 9.4 µM; actives 0.37% (n = 360,000); in the data active = inhibition above about 19%;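 note: recombinant mutant TCR 2C K166C tagged with TAMRA read by polarization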
HTRA1 inh conf = HTRA1 (human) inhibition, confirmation | actives 66% (n = 1,600) | recombinant HTRA1, FP-rhodamine activity-based probe, fluorescence polarization | shares compounds with HTRA1 inh | inhibition, % at 5.96 µM | AID 540248;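 active = mean inhibition over three repeats above a set limit taken from the earlier primary screen, cut at about 37% in these data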;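 note: inhibitors block probe binding so polarization drops and inhibition rises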
Numbers stand for hits. Compounds with a hit are over-represented: about 2.6% of the library has one in this group of screens.

For O=C1c2cc(Cl)ccc2-c2c(O)cc(Cl)cc21 the results were SIAE inh inactive, ABHD4 inh inactive, HTRA1 inh inactive, PRMT1 inh inactive and TCR-CD3 inh inactive.
`Cc1cc2cc(CNC(=S)Nc3ccc(OC(F)(F)F)cc3)ccc2n1C` gave SIAE inh inactive, ABHD4 inh inactive, HTRA1 inh 41, PRMT1 inh inactive, TCR-CD3 inh inactive and HTRA1 inh conf inactive.
CN(C)S(=O)(=O)c1cccc(-c2csc(N/N=C/c3ccco3)n2)c1 was read as SIAE inh inactive, ABHD4 inh inactive, HTRA1 inh inactive, PRMT1 inh inactive and TCR-CD3 inh inactive.
COc1ccc(C=NNc2ccc(S(=O)(=O)Nc3ccccc3C(=O)O)cc2[N+](=O)[O-])c(OC)c1 was read as HTRA1 inh 47 and HTRA1 inh conf 39.
CCOC(=O)[C@]12CCCC=C1N(CCCOC)C(=O)[C@@H]2CC(=O)NCc1ccc(OC)c(OC)c1 was read as SIAE inh inactive, ABHD4 inh inactive and PRMT1 inh inactive.
For CCCCCCc1c[nH]c2ccc(O)c(-c3ccccc3)c12 the results were SIAE inh inactive, ABHD4 inh inactive and PRMT1 inh inactive.
COC(=O)C1CN(Cc2ccc(Cl)cc2)CCS(=O)(=O)N1Cc1cn(Cc2ccc(Cl)cc2)nn1 (stereo not given) was read as SIAE inh inactive, ABHD4 inh inactive and PRMT1 inh inactive.
`Nc1[nH]c2cc(Cl)ccc2c1C(=O)N1CCOCC1` gave SIAE inh inactive, ABHD4 inh inactive and PRMT1 inh inactive.
For Cc1cccc(NC(=O)CNC(=O)[C@H](CCc2ccccc2)NC(=O)[C@H]2O[C@@H](n3cnc4c(N)ncnc43)[C@H](O)[C@@H]2O)c1C the results were SIAE inh inactive, ABHD4 inh inactive, PRMT1 inh inactive and TCR-CD3 inh inactive.
For C=CCN1C(C(=O)OC)CN(Cc2cn(Cc3ccc(Cl)cc3)nn2)CCS1(=O)=O (stereo not given) the results were SIAE inh inactive, ABHD4 inh inactive and PRMT1 inh inactive.
Screening Cc1cc(SCC(=O)N/N=C/c2ccc(O)c(O)c2O)c(C)cc1Br returned SIAE inh 35, ABHD4 inh 50, HTRA1 inh 62, PRMT1 inh 35, TCR-CD3 inh inactive and HTRA1 inh conf 67.
`CC1CCCCC1NC(=O)COC(=O)c1c2c(nc3ccccc13)/C(=C\c1ccco1)CC2` (stereo not given) gave SIAE inh inactive, ABHD4 inh 33, HTRA1 inh 57, PRMT1 inh inactive, TCR-CD3 inh inactive and HTRA1 inh conf inactive.
Screening CCOc1ccccc1/C=C/c1nc2ccccc2[nH]c1=O returned SIAE inh inactive, ABHD4 inh inactive, HTRA1 inh 39.7, PRMT1 inh inactive, TCR-CD3 inh inactive and HTRA1 inh conf inactive.
CC(C)C[C@H]1COc2cc(Br)ccc2S(=O)(=O)N1Cc1cn(CCC2OCCCO2)nn1 was read as SIAE inh inactive, ABHD4 inh inactive and PRMT1 inh inactive.
`CCCc1ccc(O)c(N=Cc2cc(Br)cc(OCC)c2O)c1` gave SIAE inh inactive, ABHD4 inh inactive, HTRA1 inh 41.2, PRMT1 inh inactive, TCR-CD3 inh inactive and HTRA1 inh conf 55.2.
`CCC(=O)NC(c1ccc(C)cc1)c1cc([N+](=O)[O-])c2cccnc2c1O` (stereo not given) gave SIAE inh inactive, ABHD4 inh inactive, HTRA1 inh 38, PRMT1 inh inactive, TCR-CD3 inh inactive and HTRA1 inh conf 71.
For COc1ccc2sc(-c3ccc(N(C)C)cc3)c(C#CCCO)c2c1 the results were SIAE inh inactive, ABHD4 inh inactive, HTRA1 inh 36.6, PRMT1 inh inactive, TCR-CD3 inh inactive and HTRA1 inh conf inactive.
`CCCCC(=O)Nc1ccc(N2CCCC2)cc1` gave SIAE inh inactive, ABHD4 inh inactive, HTRA1 inh 44.2, PRMT1 inh inactive, TCR-CD3 inh inactive and HTRA1 inh conf 37.9.
For O=C(Nc1ccc(N2CCCC2)cc1)c1cc(Cl)ccc1Cl the results were SIAE inh inactive, ABHD4 inh inactive, HTRA1 inh 59.4, PRMT1 inh inactive, TCR-CD3 inh inactive and HTRA1 inh conf inactive.
`CC(C)Cc1nc2oc3c(=O)[nH]cnc3c2c2c1CCCC2` gave SIAE inh inactive, ABHD4 inh inactive, HTRA1 inh inactive, PRMT1 inh inactive and TCR-CD3 inh inactive.
Screening O=C(N/N=C/c1c[nH]c2ccccc12)c1ccccc1Cl returned SIAE inh inactive, ABHD4 inh inactive, HTRA1 inh inactive, PRMT1 inh inactive and TCR-CD3 inh inactive.
`Cn1c(=NC(=O)c2ccc(S(=O)(=O)N3CCCc4ccccc43)cc2)sc2cc(S(C)(=O)=O)ccc21` gave SIAE inh inactive, ABHD4 inh inactive, HTRA1 inh inactive, PRMT1 inh inactive and TCR-CD3 inh inactive.
O=C(O)C1OC(Oc2cc3oc(-c4ccccc4)cc(=O)c3c(O)c2O)C(O)C(O)C1O (stereo not given) was read as SIAE inh inactive, ABHD4 inh inactive, HTRA1 inh 45, PRMT1 inh 28, TCR-CD3 inh inactive and HTRA1 inh conf 43.
Screening O=[N+]([O-])c1ccc(NC(c2ccccc2)c2ccc3cccnc3c2O)cc1 (stereo not given) returned SIAE inh inactive, ABHD4 inh inactive, HTRA1 inh 36, PRMT1 inh inactive, TCR-CD3 inh inactive and HTRA1 inh conf 40.
Screening O=C1CCCC2=C1C(c1ccc(O)c(O)c1)Nc1ccc3ncccc3c12 (stereo not given) returned SIAE inh inactive, ABHD4 inh inactive, HTRA1 inh 40, PRMT1 inh 34, TCR-CD3 inh inactive and HTRA1 inh conf 67.
`c1ccc(N=Nc2ccc3cccccc2-3)cc1` gave SIAE inh inactive, ABHD4 inh inactive, HTRA1 inh 52.8, PRMT1 inh inactive, TCR-CD3 inh inactive and HTRA1 inh conf 64.3.
Screening COc1ccc([C@H]2OC(=O)C[C@H]2C(=O)N2CCN(C(=O)C3CCCO3)CC2)cc1OC (stereo not given in full) returned SIAE inh inactive, ABHD4 inh inactive and PRMT1 inh inactive.
Screening O=C(Oc1ccc(OC(=O)c2ccco2)c(S(=O)(=O)c2ccc(Br)cc2)c1)c1ccco1 returned HTRA1 inh 42 and HTRA1 inh conf 51.
Screening Oc1ccc(N=Nc2c(O)ccc3ccccc23)cc1 returned SIAE inh inactive, ABHD4 inh inactive, HTRA1 inh 63, PRMT1 inh inactive, TCR-CD3 inh inactive and HTRA1 inh conf 43.
For Cc1ccc2[nH]c(=O)c(C3C(C#N)=C(N)Oc4c3ccc3cccnc43)cc2c1 (stereo not given) the results were SIAE inh 25, ABHD4 inh inactive, HTRA1 inh 73, PRMT1 inh inactive, TCR-CD3 inh inactive and HTRA1 inh conf inactive.
For O=C(Cc1cnn(-c2ccccc2)c1)c1ccc(O)c(O)c1O the results were SIAE inh inactive, ABHD4 inh inactive, HTRA1 inh 69, PRMT1 inh 39, TCR-CD3 inh inactive and HTRA1 inh conf 94.
`O=C(N/N=C/c1sc(N2CCOCC2)nc1-c1ccccc1)c1cccc(S(=O)(=O)N2CCCC2)c1` gave SIAE inh inactive, ABHD4 inh inactive, HTRA1 inh 46, PRMT1 inh inactive, TCR-CD3 inh inactive and HTRA1 inh conf 63.

Screening data (PubChem)
